Experimental data: publication PMC3040411 (Bioorganic & medicinal chemistry letters, 2010)

Experiments:
[1] = test system: LPA1 GPCR; details: cited from earlier work
[2] = test system: LPA2 GPCR; details: cited from earlier work
[3] = biological target: Recombinant ATX (Homo sapiens, UniProt Q13822); format: biochemical; details: for Mechanism of ATX inhibition: assigned by lowest averaged percent residuals of curve fitting
Method in brief: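 Recombinant autotaxin ([…]) with test compound at various concentrations, in pH 8.0 Tris-HCl 50 mM buffer with NaCl 140 mM, KCl 3 mM, MgCl2 and CaCl2 1 mM each, and fatty-acid-free BSA 15 μM; LPA 18:1 as positive control. Fluorescence (ex 485/em 538 nm) read at start and after 2 h, 37 °C; activity as percent of vehicle, triplicate wells. For mechanism, FS-3 varied 0.3–20 μM at three inhibitor levels; competitive, uncompetitive, mixed and non-competitive models fitted simultaneously to give Ki.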

[4] = biological target: LPA5 (Homo sapiens, UniProt Q9H1C0); experiment: LPA5-mediated calcium mobilization in B103 cells stably expressing LPA5; format: cell-based; details: concentrations above 1 μM, p < 0.05
Sequence of LPA5 (Q9H1C0 whole entry, species assumed): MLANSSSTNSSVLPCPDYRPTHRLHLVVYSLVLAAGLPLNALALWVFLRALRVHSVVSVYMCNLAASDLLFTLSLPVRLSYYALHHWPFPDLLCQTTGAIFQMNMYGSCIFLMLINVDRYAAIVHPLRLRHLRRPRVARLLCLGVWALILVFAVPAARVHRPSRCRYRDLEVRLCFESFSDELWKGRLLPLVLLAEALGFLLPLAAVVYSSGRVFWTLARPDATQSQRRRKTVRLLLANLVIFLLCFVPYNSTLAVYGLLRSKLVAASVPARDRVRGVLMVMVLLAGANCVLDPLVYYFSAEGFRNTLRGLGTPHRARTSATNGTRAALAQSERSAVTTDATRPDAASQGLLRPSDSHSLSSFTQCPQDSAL

Compound | LPA1 GPCR activation [1] | LPA2 GPCR activation [2] | Mechanism of ATX inhibition [3] | Efficacy for LPA5-mediated calcium mobilization compared with R-3-CCPA [4] | Potency in ATX inhibition relative to S-3-CCPA ([3]; FS-3 1 μM, 2 hours at 37 °C)
1-acyl-2,3-glycerophosphate [CPA] | weak agonist | weak agonist | – | – | –
CCCCCCCCCCCCCCCCCC(=O)OC[C@@H]1CCP(=O)([O-])O1.[Na+] [S-3-CCPA] | – | – | mixed mode | significantly higher | –
CCCCCCCCCCCCCCCCCC(=O)OC[C@H]1CCP(=O)([O-])O1.[Na+] [R-3-CCPA] | – | – | mixed mode | – | approximately 2 fold
